In brackets after ≈: the same amount, converted by molar mass. Entries after “also recorded” stand apart in the source; their conditions may differ.
Columns and labels:
[1] = thermodynamic and kinetic water solubility; type: physicochemical
Method in brief: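 Test compound solutions shaken in a shaker bath for 48 h at room temperature, then filtered. Dissolved compound quantified by LC–UV–MS against calibration curves made from standard solutions in methanol. Determinations in triplicate.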

[2] = system: Huh-9-13 cells; experiment: vital stains; type: cell-based
Method in brief: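 Huh-9-13 replicon cells seeded at 25.000 cells/dish in complete DMEM without G418. Next day, treated with test compound (90 μM), an NS3 protease inhibitor (15 μM) or DMSO for 3 days at 37 °C, 5% CO2. Stained 30 min with Nile Red (2 μg/mL), monodansylcadaverine (50 μM) or LipidTOX Red (1/1000), then imaged live by confocal microscopy.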

[3] = system: genotype 1b HCV subgenomic replicon in Huh-5-2 cells; type: cell-based, hepatitis C virus
[4] = target: recombinant NS5BCΔ21 1b (Hepatitis C virus genotype 1b, UniProt O92972); experiment: NS5B primer dependent elongation; type: biochemical
[5] = target: recombinant NS5BCΔ21 mutant M423T (Hepatitis C virus genotype 1b, UniProt O92972, M2842T); experiment: NS5B mutant counterscreen assay, M423T; type: biochemical; settings: M423T relative to NS5B WT (IC50 = 4.3 μM)
[6] = system: Huh-5-2 cells; experiment: microscopic examination of cell morphology in the replicon assay; type: cell-based; settings: 72 h of compound treatment
[7] = system: Huh-5-2 cells; experiment: MTS assay of antimetabolic effect, Huh-5-2; type: cell-based; settings: data not shown

Row | SMILES | assessment of anti-HCV activity in the replicon assay (in words) [3] | fold more active than o-chlorine derivative 2c (NS5B) [4] | effect on cell morphology (microscopic analysis) [6] | anti-NS5B activity (in words) [4] | further results
1 | CN1c2c(C(=O)Nc3ccc(NS(C)(=O)=O)cc3)nn(-c3cccc(Cl)c3)c2-c2ccccc2S1(=O)=O [2a, 1-(3-Chlorophenyl)-4-methyl-N-{4-[(methylsulfonyl)amino]phenyl}-1,4-dihydropyrazolo[4,3-c][1,2]benzothiazine-3-carboxamide 5,5-Dioxide] | selective anti-HCV activity without any antimetabolic effect | about 4 fold |  |  | solubility kinetic at 48 h ([1]; kinetic from dmso stock): 0.275 µM (≈ 0.154 µg/mL); solubility thermodynamic at 48 h ([1]; thermodynamic from solid): 0.00398 µM (≈ 0.00222 µg/mL); induction of multilamellar bodies (monodansylcadaverine stain) ([2]; 90 μM): did not induce multilamellar bodies; neutral lipids content (Nile Red and LipidTOX red stain) ([2]; 90 μM): significantly altered the neutral lipids content; fold higher NS5B inhibitory activity than parent compound 1 [4]: about 5 fold; fold change [5]: ~2
2 | CN1c2c(C(=O)Nc3ccc(NS(C)(=O)=O)cc3)nn(-c3ccc(Cl)cc3)c2-c2ccccc2S1(=O)=O [2b, 1-(4-Chlorophenyl)-4-methyl-N-{4-[(methylsulfonyl)amino]phenyl}-1,4-dihydropyrazolo[4,3-c][1,2]benzothiazine-3-carboxamide 5,5-Dioxide] | selective anti-HCV activity without any antimetabolic effect | ~2 fold | did not show any significant cell morphological alterations; also recorded: did not display any significant effects on cell morphology; also recorded: did not exhibit any cell morphological alterations; also recorded: did not show any significant alteration in cell morphology; also recorded: did not display any antimetabolic and cell morphology alteration effects |  | induction of phospholipidosis/steatosis (different stainings) [2]: induced pospholipidosis/steatosis; SI (ratio of CC50 to EC50) [3]: > 28
3 | Cc1ccc(-n2nc(C(=O)Nc3ccc(NS(C)(=O)=O)cc3)c3c2-c2ccccc2S(=O)(=O)N3C)cc1 [2h, 4-Methyl-1-(4-methylphenyl)-N-{4-[(methylsulfonyl)amino]phenyl}-1,4-dihydropyrazolo[4,3-c][1,2]benzothiazine-3-carboxamide 5,5-Dioxide] | selective anti-HCV activity without any antimetabolic effect |  | did not display any significant effects on cell morphology; also recorded: did not display any antimetabolic and cell morphology alteration effects |  | 
4 | COc1ccc(-n2nc(C(=O)Nc3ccc(NS(C)(=O)=O)cc3)c3c2-c2ccccc2S(=O)(=O)N3C)cc1 [2k, 1-(4-Methoxyphenyl)-4-methyl-N-{4-[(methylsulfonyl)amino]phenyl}-1,4-dihydropyrazolo[4,3-c][1,2]benzothiazine-3-carboxamide 5,5-Dioxide] | selective anti-HCV activity without any antimetabolic effect |  | did not display any significant effects on cell morphology | inactive | inhibition at 50 µM ([4]; read-out: inhibition of NS5B RdRp activity, screen at 50 μM): < 50%
5 | CN1c2c(C(=O)Nc3ccc(OCC(N)=O)cc3)nn(-c3cccc(F)c3)c2-c2ccccc2S1(=O)=O [compound 4, N-[4-(Amino-2-oxoethoxy)phenyl]-1-(3-fluorophenyl)-4-methyl-1,4-dihydropyrazolo[4,3c][1,2]benzothiazine-3-carboxamide 5,5-Dioxide] |  |  |  | inactive | antimetabolic effect after dose–response curve analysis [7]: displayed antimetabolic effect

Source: PMC4203399 (Journal of Medicinal Chemistry, 2014)
